Laboratory results taken from ChEMBL document CHEMBL3425429.
Active and inactive are the calls of the source. The calls are words filed in the database; no cut-off is given here.

How the values were obtained:
MDA-MB-231 [1] = assay: cells; conditions: Homo sapiens, MDA-MB-231, 72 h
HepG2 = assay: cells; conditions: Homo sapiens, HepG2, 72 h
[2] = biological target: Proto-oncogene tyrosine-protein kinase Src (Homo sapiens, UniProt P12931)
MDA-MB-231 [3] = assay: Potency index, ratio of dasatinib IC50 to compound IC50 for human MDA-MB-231 cells; format: functional
MDA-MB-231 [4] = assay: Potency index, ratio of ponatinib IC50 to compound IC50 for human MDA-MB-231 cells; format: functional
MDA-MB-231 [5] = assay: Induction of apoptosis in human MDA-MB-231 cells assessed as early apoptotic cells at 0.3 uM after 48 hrs by annexin V-FITC/propidium iodide staining-based flow cytometric analysis (reference value: […]); format: functional
MDA-MB-231 [6] = assay: Induction of apoptosis in human MDA-MB-231 cells assessed as late apoptotic cells at 0.3 uM after 48 hrs by annexin V-FITC/propidium iodide staining-based flow cytometric analysis (reference value: 4.25%); format: functional
MDA-MB-231 [7] = assay: Induction of apoptosis in human MDA-MB-231 cells assessed as viable cells at 0.3 uM after 48 hrs by annexin V-FITC/propidium iodide staining-based flow cytometric analysis (reference value: 94.4%); format: functional; conditions: MDA-MB-231, 48 h, read-out: Activity
MDA-MB-231 [8] = assay: Cell cycle arrest in human MDA-MB-231 cells assessed as accumulation at G0/G1 phase at 0.3 uM after 24 to 48 hrs by flow cytometric analysis; format: functional, cell-based
MDA-MB-231 [9] = assay: Antimigratory activity against human MDA-MB-231 cells at 0.03 to 0.3 uM after 20 hrs by wound healing assay; format: functional, cell-based
In short: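 MDA-MB-231 monolayers grown to confluence, scratched with a sterile pipet tip, rinsed with saline, then kept in DMEM containing vehicle or compound; wound images taken after 20 h and analysed.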

MDA-MB-231 [10] = assay: Antiinvasive activity against human MDA-MB-231 cells at 0.1 uM after 24 hrs by transwell assay; format: functional, cell-based
MDA-MB-231 [11] = assay: Inhibition of ERK phosphorylation in human MDA-MB-231 cells at 0.001 to 1 uM after 20 hrs by Western blot analysis; format: cell-based
In short: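 MDA-MB-231 cells exposed to a concentration series for 20 h at 37 °C, then washed in ice-cold saline and lysed in RIPA buffer with protease cocktail. Lysates were cleared at 12 000 rpm for 10 min at 4 °C and protein measured by Bradford. Equal protein was run on SDS-PAGE, transferred to PVDF and immunoblotted for phospho-proteins.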

MDA-MB-231 [12] = assay: Effect on AKT phosphorylation in human MDA-MB-231 cells at 0.001 to 1 uM after 20 hrs by Western blot analysis; format: cell-based
In short: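 MDA-MB-231 cells exposed to a concentration series for 20 h at 37 °C, lysed in RIPA with protease inhibitor cocktail, cleared by centrifugation, protein quantified by Bradford, resolved by SDS-PAGE, transferred to PVDF and immunoblotted.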

MDA-MB-231 [13] = assay: Antiproliferative activity against human MDA-MB-231 cells assessed as inhibition of colony formation at >0.01 uM after 12 days by crystal violet staining-based assay; format: functional, cell-based
In short: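 MDA-MB-231 cells plated at 5000 per well and treated the next day with vehicle or compound, medium refreshed every 4 days; after 12 days, colonies fixed in methanol, crystal violet stained and photographed.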

MDA-MB-231 [14] = assay: Antitumor activity against human MDA-MB-231 cells xenografted in SCID mouse assessed as tumor growth inhibition at 40 mg/kg/day administered for 18 days measured every 3 days during compound dosing; format: functional, organism-based
MDA-MB-231 [15] = assay: Induction of apoptosis in human MDA-MB-231 cells assessed as early apoptotic cells at 0.3 uM after 24 hrs by annexin V-FITC/propidium iodide staining-based flow cytometric analysis (reference value: 1.58%); format: functional
MDA-MB-231 [16] = assay: Induction of apoptosis in human MDA-MB-231 cells assessed as late apoptotic cells at 0.3 uM after 24 hrs by annexin V-FITC/propidium iodide staining-based flow cytometric analysis (reference value: 2.67%); format: functional
MDA-MB-231 [17] = assay: Induction of apoptosis in human MDA-MB-231 cells assessed as viable cells at 0.3 uM after 24 hrs by annexin V-FITC/propidium iodide staining-based flow cytometric analysis (reference value: 95.5%); format: functional; conditions: MDA-MB-231, 24 h, read-out: Activity
MDA-MB-231 [18] = assay: Antitumor activity against human MDA-MB-231 cells xenografted in SCID mouse assessed as tumor growth inhibition at 10 mg/kg/week, iv administered for 18 days measured every 3 days during compound dosing; format: functional, organism-based
In short: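 SCID mice (5–6 weeks) given subcutaneous injections of 5 ×10^6 MDA-MB-231 cells; at 150–200 mm3 tumors, randomized into 6 groups of 6; oral daily dosing (vehicle 25% PEG400 + 5% DMSO in sterile water), paclitaxel 10 mg/kg/week by tail vein; tumors measured every 3 days, volume = ab²/2; side effects monitored daily.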

Sequence of Proto-oncogene tyrosine-protein kinase Src (P12931 2-536 limits assumed): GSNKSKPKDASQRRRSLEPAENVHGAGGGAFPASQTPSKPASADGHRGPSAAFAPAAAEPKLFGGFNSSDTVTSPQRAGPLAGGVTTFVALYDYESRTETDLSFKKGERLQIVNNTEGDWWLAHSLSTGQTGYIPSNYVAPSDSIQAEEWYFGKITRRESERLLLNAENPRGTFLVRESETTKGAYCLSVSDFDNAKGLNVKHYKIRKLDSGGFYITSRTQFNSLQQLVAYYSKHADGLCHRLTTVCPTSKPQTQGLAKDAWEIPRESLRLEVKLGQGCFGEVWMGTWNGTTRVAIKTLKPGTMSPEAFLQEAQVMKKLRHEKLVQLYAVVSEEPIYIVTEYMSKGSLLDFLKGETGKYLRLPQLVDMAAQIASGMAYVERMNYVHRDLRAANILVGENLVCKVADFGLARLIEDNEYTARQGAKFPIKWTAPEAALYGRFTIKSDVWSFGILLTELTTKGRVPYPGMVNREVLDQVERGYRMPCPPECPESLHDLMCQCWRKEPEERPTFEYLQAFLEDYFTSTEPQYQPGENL

Row | SMILES | IC50 (MDA-MB-231 [1]) | IC50 (HepG2) | IC50 [2] | further results
1 | CCn1nc(C#Cc2cc(C(=O)Nc3ccc(CN4CCN(C)CC4)c(C(F)(F)F)c3)ccc2F)c2c(N)ncnc21 | 1740 nM | > 5000 nM | – | –
2 | Cc1ccc(C(=O)Nc2ccc(CN3CCN(C)CC3)cc2)cc1C#Cc1nn(C(C)C)c2ncnc(N)c12 | 270 nM | 4700 nM | – | –
3 | CCn1nc(C#Cc2cc(C(=O)Nc3ccc(CN4CCN(C)CC4)c(C(F)(F)F)c3)ccc2C(C)C)c2c(N)ncnc21 | 1220 nM | > 5000 nM | 1410 nM | –
4 | Cc1ccc(C(=O)Nc2ccc(CN3CCN(C)CC3)c(C(F)(F)F)c2)cc1C#Cc1nn(C2CCNCC2)c2ncnc(N)c12 | – | > 5000 nM | 12 nM | –
5 | Cc1ccc(C(=O)Nc2ccc(CN3CCN(C)CC3)c(Cl)c2)cc1C#Cc1nn(C(C)C)c2ncnc(N)c12 | 57 nM | 3540 nM | 2 nM | –
6 | Cc1ccc(C(=O)Nc2ccc(CN3CCN(C)CC3)c(C(F)(F)F)c2)cc1C#Cc1nn(C(C)C)c2ncnc(N)c12 | 69 nM | > 5000 nM | 2 nM | Ratio IC50 (MDA-MB-231 [3]): 2.5; Ratio IC50 (MDA-MB-231 [4]): 2.5
7 | CCn1nc(C#Cc2cc(C(=O)Nc3ccc(CN4CCN(C)CC4)c(C(F)(F)F)c3)ccc2OC)c2c(N)ncnc21 | 321 nM | 4640 nM | – | –
8 | Cc1ccc(C(=O)Nc2cccc(C(F)(F)F)c2)cc1C#Cc1nn(C(C)C)c2ncnc(N)c12 | 103 nM | > 5000 nM | – | –
9 | Cc1ccc(C(=O)Nc2ccc(CN3CCN(C)CC3)c(C(F)(F)F)c2)cc1C#Cc1nn(C2CCCC2)c2ncnc(N)c12 | 65 nM | > 5000 nM | – | –
10 | Cc1ccc(C(=O)Nc2ccc(CN3CCN(C)CC3)c(C(F)(F)F)c2)cc1C#Cc1nn(C)c2ncnc(N)c12 | 20 nM | > 5000 nM | – | –
11 | Cc1ccc(C(=O)Nc2ccc(CN3CCN(CCO)CC3)c(C(F)(F)F)c2)cc1C#Cc1nn(C(C)C)c2ncnc(N)c12 | 50 nM | 1770 nM | 4 nM | –
12 | Cc1ccc(C(=O)Nc2ccc(CN3CCN(C)CC3)c(Br)c2)cc1C#Cc1nn(C(C)C)c2ncnc(N)c12 | 40 nM | 1830 nM | 1 nM | –
13 | CCN1CCN(Cc2ccc(NC(=O)c3ccc(C)c(C#Cc4nn(C(C)C)c5ncnc(N)c45)c3)cc2C(F)(F)F)CC1 | 56 nM | > 5000 nM | 2 nM | –
14 | CCn1nc(C#Cc2cc(C(=O)Nc3ccc(CN4CCN(C)CC4)c(C(F)(F)F)c3)ccc2O)c2c(N)ncnc21 | > 5000 nM | > 5000 nM | – | –
15 | C=CC(=O)N1CCC(n2nc(C#Cc3cc(C(=O)Nc4ccc(CN5CCN(C)CC5)c(C(F)(F)F)c4)ccc3C)c3c(N)ncnc32)CC1 | 14 nM | > 5000 nM | – | –
16 | Cc1ccc(C(=O)Nc2ccc(CN3CCN(C)CC3)c(C(F)(F)F)c2)cc1C#Cc1nn(C2CCC2)c2ncnc(N)c12 | 28 nM | > 5000 nM | – | –
17 | Cc1ccc(C(=O)Nc2ccc(CN3CCN(C)CC3)c(C(F)(F)F)c2)cc1C#Cc1nn(C2CCN(C(=O)OC(C)(C)C)CC2)c2ncnc(N)c12 | 145 nM | > 5000 nM | – | –
18 | CCc1ccc(C(=O)Nc2ccc(CN3CCN(C)CC3)c(C(F)(F)F)c2)cc1C#Cc1nn(CC)c2ncnc(N)c12 | 418 nM | > 5000 nM | – | –
19 | Cc1nc(Nc2ncc(C(=O)Nc3c(C)cccc3Cl)s2)cc(N2CCN(CCO)CC2)n1.O [DASATINIB] | 178 nM | > 5000 nM | – | Activity (MDA-MB-231 [5]): 6.31%; Activity (MDA-MB-231 [6]): 9.84%; viability at 0.3 µM (MDA-MB-231 [7]): 82.9%; Activity (MDA-MB-231 [8]): Active; Activity (MDA-MB-231 [9]): Active; Activity (MDA-MB-231 [10]): Active; inhibition (MDA-MB-231 [11]): inactive; Activity (MDA-MB-231 [12]): inactive; inhibition (MDA-MB-231 [13]): Active; TGI (MDA-MB-231 [14]): Active; Activity (MDA-MB-231 [15]): 2.64%; Activity (MDA-MB-231 [16]): 4.73%; viability at 0.3 µM (MDA-MB-231 [17]): 90.4%
20 | CC(=O)O[C@H]1C(=O)[C@@]2(C)[C@H]([C@H](OC(=O)c3ccccc3)[C@]3(O)C[C@H](OC(=O)[C@H](O)[C@@H](NC(=O)c4ccccc4)c4ccccc4)C(C)=C1C3(C)C)[C@]1(OC(C)=O)CO[C@@H]1C[C@@H]2O | – | – | – | TGI (MDA-MB-231 [18]): Active
21 | Cc1ccc(C(=O)Nc2ccc(CN3CCOCC3)c(C(F)(F)F)c2)cc1C#Cc1nn(C(C)C)c2ncnc(N)c12 | 1520 nM | > 5000 nM | 21 nM | –
22 | COCn1nc(C#Cc2cc(C(=O)Nc3ccc(CN4CCN(C)CC4)c(C(F)(F)F)c3)ccc2C)c2c(N)ncnc21 | 51 nM | > 5000 nM | – | –
23 | CCn1nc(C#Cc2cc(C(=O)Nc3ccc(CN4CCN(C)CC4)c(C(F)(F)F)c3)ccc2Cl)c2c(N)ncnc21 | 52 nM | > 5000 nM | – | –
24 | CCn1nc(C#Cc2cccc(C(=O)Nc3ccc(CN4CCN(C)CC4)c(C(F)(F)F)c3)c2)c2c(N)ncnc21 | 24 nM | > 5000 nM | – | –
25 | Cc1ccc(C(=O)Nc2ccc(CN3CCN(C)CC3)c(C(F)(F)F)c2)cc1C#Cc1cnc2cccnn12 [PONATINIB] | 156 nM | > 5000 nM | – | –
